Publication PMC8798964 (Translational Cancer Research, 2021)
Like-named read-outs stand apart in the source and are kept apart here.

Key:
[1] = Pharmacokinetic study: plasma and brain concentration after a single oral dose; format: in vivo, SD rats; conditions: for Kp: male, SD, rat, brain/plasma, po
In short: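 Male SD rats (219.0–260.5 g), fasted overnight until 4 h post-dose, given one oral dose of 10, 15 or 55 mg/kg depending on compound. n=3 per time point (0.25–24 h). Jugular blood in K2EDTA; plasma by spinning at 4 °C. Brains taken after decapitation, homogenised in 3-fold saline. Samples precipitated with acetonitrile plus internal standards, then LC-MS/MS. Brain/plasma ratio calculated at Cmax.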

SU-DHL-6 cells = assay: Apoptosis assay; format: cell-based
In short: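 SU-DHL-6 cells kept in RPMI 1640 with 10% heat-inactivated FBS and penicillin/streptomycin at 37 °C, 5% CO2. Seeded at 4×10^5/mL and left 24 h, then exposed to one of three concentrations of test compound, or DMSO control, for 24 or 48 h. Stained with Annexin V/7-AAD and read by flow cytometry. Live, early apoptotic and late apoptotic/dead populations counted.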

PCNSL = conditions: cited from earlier work
[2] = Ibrutinib concentration in CSF of a PCNSL patient; format: in vivo; conditions: human, po, 560 mg
[3] = phase II, monotherapy 560 mg/day, intent-to-treat analysis

Unbound concentration in brain ([1]; SD rats, 15 mg/kg orally, 4 hours after administration)	Kp [1]	concentration at 2 h [2]	Structure (SMILES)	Pro-apoptosis effect (SU-DHL-6 cells; SU-DHL-6, 50 µM, after another 24 hours (48 h))	Induction of apoptosis (SU-DHL-6 cells; SU-DHL-6, 24 hours, 0.5 µM or higher)	Induction of apoptosis (SU-DHL-6 cells; SU-DHL-6, lower concentration, after another 24 hours (48 h))	ORR rate (PCNSL; phase I/II trial, relapsed/refractory PCNSL patients)	Induction of apoptosis (SU-DHL-6 cells; SU-DHL-6, three concentrations, 24 or 48 hours)	Disease control rate (PCNSL; phase II, monotherapy 560 mg/day, evaluable patients)	Disease control rate (PCNSL; [3])	Stable diseases (PCNSL; [3])	Objective response rate (ORR) (PCNSL; recurrent PCNSL patients, single drug, two clinical trials)	Clinical responses (PCNSL; refractory and recurrent PCNSL, 10 of 13 patients)	Patients who achieved CR (PCNSL; refractory and recurrent PCNSL, cohort of 13)	Induction of apoptosis (SU-DHL-6 cells; SU-DHL-6, 0.5 µM)	Induction of apoptosis (SU-DHL-6 cells; SU-DHL-6, 5 µM, 24 and 48 hours)	Induction of apoptosis (SU-DHL-6 cells; SU-DHL-6, 50 µM, 24 and 48 hours)
below the limit of detection	0.035	–	C=CC(=O)N1CCC([C@@H]2CCNc3c(C(N)=O)c(-c4ccc(Oc5ccccc5)cc4)nn32)CC1 [zanubrutinib]	maintained	good ability in inducing cell apoptosis	cells recovered from apoptosis	–	–	–	–	–	–	–	–	–	–	–
–	0.085	–	CC#CC(=O)N1CC[C@@H](n2c(=O)n(-c3ccc(Oc4ccccc4)cc3)c3c(N)ncnc32)C1 [tirabrutinib]	–	–	–	64%	only induced when cells were treated with high dose tirabrutinib for a relatively longer period of time (50 µM, 48 h)	–	–	–	–	–	–	–	–	–
–	0.098	0.309 ng/mL	C=CC(=O)N1CCC[C@@H](n2nc(-c3ccc(Oc4ccccc4)cc3)c3c(N)ncnc32)C1 [ibrutinib]	–	–	–	–	–	70%	62%	10%	50–70%	77%	five	not observed	subtle	prominent
